The test system of assay [1] is Rattus norvegicus. Kind of assay: Compound was evaluated for rotational uM/kg. Type of assay: functional, organism-based. Summed up:
(§1)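 Male Sprague Dawley rats received a unilateral stereotaxic injection of 6-hydroxydopamine hydrobromide (6 μg in 3 μL) into the substantia nigra region (anterior 24, lateral 1.8, vertical 7.0). Drug was then given sc, and contralateral turns were counted over the next 1 h and reported as turns/h at the stated dose.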

The subject of assay [2] is Felis catus. As to the kind of experiment: Inhibition of chronotropic response to cardioaccelerator nerve stimulation in the cat; NI denotes no inhibition up to 1.55 uM/kg. It is filed as functional, organism-based. The essentials: (§2)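 Cats were bilaterally vagotomized and pretreated iv with atropine sulfate (0.2 mg/kg). Right postganglionic cardioaccelerator nerves were placed on bipolar electrodes and stimulated at 2 Hz, 5-ms pulses, for 30 s at 20–25 V. Heart rate was recorded by cardiotachometer, femoral arterial pressure was monitored, and drugs were given iv via a femoral vein catheter. ED50 is in μmol/kg with 95% CL. Blockade was tested with haloperidol 0.1 mg/kg.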

In assay [3] the test system is Canis familiaris. As to the kind of experiment: Compound was evaluated for emesis action in dogs, administered subcutaneously; NA denotes inactive. Type of assay: functional, organism-based. The note with it: Canis lupus familiaris. The essentials:
(§3)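 Five adult mongrel dogs, housed singly with food ad libitum, were given drug solutions sc, and vomiting frequency was counted over 1 h. Three doses of apomorphine hydrochloride (0.08, 0.16, 0.32 μmol/kg) as reference and three of the test compound were compared by a 3 × 3 parallel line bioassay to give relative potency with 95% confidence limits.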

The species named for assay [4] is Felis catus. Kind of assay: Inhibition of chronotropic response to cardioaccelerator nerve stimulation in the cat; NA denotes inactive. Type of assay: functional, organism-based. Summed up: as §2
The test system of assay [5] is Felis catus. As to the kind of experiment: Inhibition of chronotropic response to cardioaccelerator nerve stimulation in the cat; NA denotes inactive uM/kg. It is filed as functional, organism-based. The essentials: as §2
The subject of assay [6] is Felis catus. Kind of assay: Inhibition of chronotropic response to cardioaccelerator nerve stimulation in the cat at 10 uM/kg; NA denotes inactive. It is filed as functional, organism-based. Summed up:
as §2

Assay [7] deals with Rattus norvegicus. Kind of assay: Compound was evaluated for rotational behavior in rats and (contralateral turning) circling response were recorded at a dose of 14.0 umol/kg; IA = inactive. It is filed as functional, organism-based. Summed up: as §1
The subject of assay [8] is Rattus norvegicus. As to the kind of experiment: Compound was evaluated for rotational behavior in rats and (contralateral turning) circling response were recorded at a dose of 5.85 umol/Kg. It is filed as functional. The essentials:
as §1

For assay [9], the species on record is Felis catus. Kind of assay: Inhibition of chronotropic response to cardioaccelerator nerve stimulation in the cat. It is filed as functional. Summed up:
as §2

In assay [10] the test system is Rattus norvegicus. As to the kind of experiment: Compound was evaluated for rotational behavior in rats and (contralateral turning) circling response were recorded at a dose of 11.7 umol/Kg. It is filed as functional. The essentials: as §1
The subject of assay [11] is Rattus norvegicus. As to the kind of experiment: Compound was evaluated for rotational behavior in rats and (contralateral turning) circling response were recorded at a dose of 400 umol/Kg; IA=Inactive. It is filed as functional, organism-based.
Assay [12] concerns Rattus norvegicus. Kind of assay: Compound was evaluated for rotational behavior in rats and (contralateral turning) circling response were recorded at a dose of 0.41 umol/Kg. Type of assay: functional. The essentials:
as §1

Assay [13] concerns Canis familiaris. As to the kind of experiment: Compound was evaluated for emesis action in dogs, administered subcutaneously; Range is (0.02-0.08). Type of assay: functional, Canis lupus familiaris.
Assay [14] deals with Canis familiaris. As to the kind of experiment: Compound was evaluated for emesis action in dogs administered subcutaneously; NA denotes inactive. Type of assay: functional, organism-based. Conditions: Canis lupus familiaris. The essentials:
as §3

The source made the active and inactive calls. The calls are words filed in the database; no cut-off is given here.

Broadly, the ED50 is the dose that gives a 50% effect, or the effect in half of the subjects. For `Cc1ccc2c(c1O)CCC(N)C2` (configuration not stated), the Activity entry with Rattus norvegicus [1] is on record as “NI”. Further, the ED50 result with Felis catus [2] was “No inhibition”.

On to `Cc1ccc2c(c1O)CCC(NC(C)C)C2` (configuration not stated), for which, in the assay on Canis familiaris [3], the Potency ratio result was “inactive”. For the same molecule, the ED50 entry in the assay listed under Felis catus [4] is “inactive”. With `CCNC1CCc2c(ccc(C)c2O)C1` (configuration not stated), the ED50 entry with Felis catus [5] is “inactive”. As to `CCCNC1CCc2c(ccc(C)c2O)C1` (configuration not stated), the ED50 entry with Felis catus [6] is “inactive”. On to `Cc1ccc2c(c1O)CCC(N(C)C)C2` (configuration not stated), for which the Rotational behavior result in the assay on Rattus norvegicus [7] is “inactive”. As for `Br.CCCN(CCC)C1CCc2c(ccc(C)c2O)C1` (configuration not stated), the Rotational behavior with Rattus norvegicus [8] was 131.43 turns hr-1; in the assay on Rattus norvegicus [10], 346.86 turns hr-1. This molecule also had a median effective dose (ED50) in the assay listed under Felis catus [9] of 0.025 µmol/kg.

As to `Br.CCN(CC)C1CCc2c(ccc(C)c2O)C1` (configuration not stated), in the assay on Rattus norvegicus [11], the Rotational behavior entry was “inactive”. In the assay listed under Felis catus [9], the 50% effect level (ED50) was put at a dose of 0.48 µmol/kg. Regarding `CN1CCc2cccc3c2[C@H]1Cc1ccc(O)c(O)c1-3` [APOMORPHINE], the Rotational behavior with Rattus norvegicus [12] was 175.21 turns hr-1. Further, in the assay listed under Felis catus [9], it took a dose of 0.022 µmol/kg to reach the 50% effect level (ED50). For the same molecule, the Potency ratio in the assay on Canis familiaris [13] was 0.046. Take `CNC1CCc2c(ccc(C)c2O)C1` (configuration not stated): the ED50 result in the assay with Felis catus [5] was “inactive”. Also, in the assay on Canis familiaris [14], the Potency ratio entry is “inactive”.

For the origin of these results see ChEMBL document CHEMBL1121472, “Derivatives of 5-hydroxy-6-methyl-2-aminotetralin” (1980).
